Calls of active or inactive are those of the source. No cut-off for these calls is given here.

Activity data for 36 molecules are collected here from ChEMBL document CHEMBL3272283, “Contraceptive agents from cycloaddition reactions of diarylcyclopropenones and diarylthiirene 1, 1-dioxides” (J Med Chem, 1976).

The test system of series [1] is Rattus norvegicus. Description: Antifertility activity in 1 to 9 days pregnancy Charles River CD rat assessed as reduction in number of viable fetuses at 25 mg/kg, po. The format is functional. In outline: (§1)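 Adult females (rats: Charles River CD; hamsters: Lakeview LAK/LVG-SVR) kept under reversed light (dark 6 a.m.-6 p.m.). Caged with proven-fertile males at 9:00 a.m.; plug or vaginal sperm at 3:00 p.m. marked day 0. Oral dosing generally days 1-9, groups of five; killed day 11. Living fetuses, resorptions and implantation sites counted against controls. Score by % fewer viable fetuses: A <24%, +1 25-49%, +2 50-74%, +3 75-99%, +4 none living.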

The subject of series [2] is Hamster. Description: Antifertility activity in 1 to 9 days pregnancy hamster assessed as reduction in number of viable fetuses at 50 mg/kg, po. The format is functional, Cricetinae. The procedure, abridged:
as §1

Series [3] has as its system Rattus norvegicus. Description: Antifertility activity in 1 to 9 days pregnancy Charles River CD rat assessed as abortion of implanted embryos at 25 mg/kg, po qd for 9 days. In kind it is functional, organism-based. Further details: dose 25 mg/kg. In outline: as §1
For series [4], the species on record is Rattus norvegicus. The series can be described thus: Estrogenic activity in adult ovariectomized rat assessed as induction of uterine growth. In kind it is functional, organism-based.
The species entered for series [5] is Rattus norvegicus. Description: Antiestrogenic activity in rat. In kind it is functional, organism-based.
The test system of series [6] is Hamster. Description: Uterotrophic activity in hamster. In kind it is functional, organism-based. The settings on record: Cricetinae; Uterus.
The subject of series [7] is Rattus norvegicus. The series can be described thus: Antideciduomal activity in pseudopregnant rat administered once in weekly. In kind it is functional, organism-based.
The species named for series [8] is Rattus norvegicus. Description: Estrogenic activity in rat assessed as increase of uterine weight. In kind it is functional, organism-based.
For series [9], the species on record is Rattus norvegicus. Description: Estrogenic activity in immature rat assessed as induction of vaginal opening. The format is functional, organism-based.
For the next series, the species on record is Oryctolagus cuniculus. The series can be described thus: Estrogenic activity in immature rabbit uterus assessed as Clauberg progestational response. In kind it is functional, tissue-based.
Another series has as its system Rhesus monkey. The series can be described thus: Toxicity in rhesus monkey up to 800 mg/kg, po. In kind it is organism-based, Macaca mulatta. The settings on record: in vivo. Also noted: dose 800 mg/kg, route oral.
The subject of series [10] is Hamster. The series can be described thus: Antifertility activity in 1 to 9 days pregnancy hamster assessed as reduction in number of viable fetuses at 10 mg/kg, po. The format is functional, Cricetinae. In outline:
as §1

The species entered for series [11] is Rattus norvegicus. The series can be described thus: Estrogenic activity in immature rat. In kind it is functional, organism-based.
The species entered for series [12] is Rattus norvegicus. Description: Estrogenic activity in adult ovariectomized rat. In kind it is functional, organism-based.
The species entered for series [13] is Rattus norvegicus. The series can be described thus: Estrogenic activity in adult ovariectomized rat assessed as induction of vaginal opening and cornification. The format is functional, organism-based.
The species entered for a further series is Canis familiaris. Description: Effect on mating behavior in spayed dog. The conditions noted are these: Canis lupus familiaris.
Series [14] deals with Rattus norvegicus. The series can be described thus: Antifertility activity in 1 to 9 days pregnancy Charles River CD rat assessed as reduction in number of viable fetuses at 5 mg/kg, po. The format is functional. In outline: as §1
Series [15] relates to Rattus norvegicus. The series can be described thus: Antifertility activity in 1 to 9 days pregnancy Charles River CD rat assessed as reduction in number of viable fetuses at 50 mg/kg, po. The format is functional. The procedure, abridged: as §1

With `O=C1C(c2cccs2)=C(c2cccs2)C2C3CCC(C3)[C@@]12N1CCCCC1` (some centres not stated), the Activity in the series with Rattus norvegicus [1] came to 0%.
For the molecule `O=C1C(c2ccccc2)=C(c2ccccc2)[C@H]2C3CCC(C3)[C@@]12N1CCCC1` (relative stereo), the Activity in the series on Rattus norvegicus [1] stood at 100%; in the series on Hamster [2] it was 0%. The outcome in the series on Rattus norvegicus [3] was Active.
As to `O=S1(=O)C(c2ccc(Cl)cc2)=C1c1ccc(Cl)cc1`, the result in the series with Rattus norvegicus [1] was inactive.
Same read-out and setting: for `COc1ccc(C2=C(c3ccc(OC)cc3)[C@H]3C4CCC(C4)[C@@]3(N3CCCC3)C2=O)cc1` (relative stereo) the value was 0%.
On to `O=C1C(c2ccccc2)=C(c2ccccc2)[C@H]2C3CCC(C3)[C@@]12N1CCCCC1` (relative stereo), for which the result in the series listed under Rattus norvegicus [4], in the series with Hamster [6], in the series on Rattus norvegicus [7], in the series filed under Rattus norvegicus [8], in the series listed under Rattus norvegicus [9] and in the series on Rattus norvegicus [3] was Active. Also, the result in the series filed under Rattus norvegicus [11], in the series listed under Rattus norvegicus [12] and in the series filed under Rattus norvegicus [13] was Active. Further, the result in the series listed under Rattus norvegicus [5], in the series listed under Oryctolagus cuniculus and in the series filed under Canis familiaris was inactive. Further, the Activity entry with Rhesus monkey was “Non-toxic”; in the series on Rattus norvegicus [1] it was 100%; with Hamster [2], 100%; in the series with Hamster [10] it was 25%.
With `O=C1C(c2ccccc2)=C(c2ccccc2)[C@H]2C3CCC(C3)[C@@]12N1CCCCCC1` (relative stereo), the Activity stood at 100% in the series with Rattus norvegicus [1] and 0% in the series with Hamster [2]. Besides, in the series with Rattus norvegicus [3], the result was Active.
With `O=C(/C(=C(\C1=CC2CCC1CC2)c1ccccc1)c1ccccc1)N1CCCCC1`, the Activity in the series on Rattus norvegicus [1] is reported as 0%.
For `CC1=C(/C(=C(\C(=O)N2CCCC2)c2ccccc2)c2ccccc2)C2CCC1C2` (configuration not stated), the Activity in the series with Rattus norvegicus [1] amounted to 0%.
`O=c1c(-c2ccc(Cl)cc2)c1-c1ccc(Cl)cc1`: the result in the series on Rattus norvegicus [1] was inactive.
Same read-out and setting: to `O=C1C(c2ccc(Cl)cc2)=C(c2ccc(Cl)cc2)[C@H]2C3CCC(C3)[C@@]12N1CCCCC1` (relative stereo) belongs 0%.
Still for that read-out and setting: to `O=C(/C(=C(\C1=CCCCc2ccccc21)c1ccccc1)c1ccccc1)N1CCCC1` belongs 0%.
Same read-out and setting: for `O=C1C(c2ccccc2)=C(c2ccccc2)C2C3CC(C4C=CCC43)[C@@]12N1CCCC1` (some centres not stated) the value was 0%; for `O=C1C(c2ccccc2)C(c2ccccc2)C2C3CCC(C3)[C@@]12N1CCCC1` (some centres not stated), 25%.
Turning to `O=C1C(c2ccc(Cl)cc2)=C(c2ccc(Cl)cc2)[C@H]2C3CCC(C3)[C@@]12N1CCCC1` (relative stereo), the Activity with Rattus norvegicus [1] is reported as 0%.
Still for that read-out and setting: for `O=C1C(c2ccccc2)=C(c2ccccc2)C2CCc3ccccc3[C@@]12N1CCCC1` (some centres not stated) the value was 50%; for `O=C(/C(=C(\C1=CC2CCC(C1)C2)c1ccccc1)c1ccccc1)N1CCCCC1` (configuration not stated), 0%; for `O=C1C(c2ccccc2)=C(c2ccccc2)C2CC3CCC(C3)[C@@]12N1CCCC1` (some centres not stated), 0%.
Turning to `O=C1C(c2ccccc2)=C(c2ccccc2)[C@H]2C3CCC(C3)[C@@]12N1CCOCC1` (relative stereo), the Activity in the series on Rattus norvegicus [1] is given as 0%.
As for `O=C(/C(=C(\C=C1CCCCC1)c1ccccc1)c1ccccc1)N1CCCC1`, the Activity with Rattus norvegicus [1] turned out to be 0%.
For `O=C(/C(=C(\C=C1/CC=CCC1)c1ccccc1)c1ccccc1)N1CCCC1`, in the series with Rattus norvegicus [1], the Activity amounted to 0%.
As to `O=c1c(-c2ccccc2)c1-c1ccccc1`, the outcome with Rattus norvegicus [1] was inactive.
As for `O=S1(=O)C(c2ccc(Cl)cc2)=C(c2ccc(Cl)cc2)C2C3CCC(C3)[C@]21N1CCCC1` (some centres not stated), in the series on Rattus norvegicus [1], the Activity worked out at 0%.
Same read-out and setting: to `CN(C)[C@]12C(=O)C(c3ccccc3)=C(c3ccccc3)[C@H]1C1CCC2C1` (relative stereo) belongs 0%; to `O=C(/C(=C(\C1=Cc2ccccc2CC1)c1ccccc1)c1ccccc1)N1CCCCC1`, 100%; to `O=S1(=O)C(c2ccccc2)=C1c1ccccc1`, “inactive”.
Still for that read-out and setting: for `O=S1(=O)C(c2ccccc2)=C(c2ccccc2)C2C3CCC(C3)[C@]21N1CCCCC1` (some centres not stated) the value was 100%.
As to `C[C@@]12C(c3ccccc3)=C(c3ccccc3)C(=O)[C@]1(N1CCCC1)C1CCC2C1` (relative stereo), the Activity in the series on Rattus norvegicus [14] is 0%.
Take `COc1ccc(-c2c(-c3ccc(OC)cc3)c2=O)cc1`: in the series with Rattus norvegicus [1], the result was inactive.
As to `CC(C)=C/C(=C(\C(=O)N1CCCC1)c1ccccc1)c1ccccc1`, in the series on Rattus norvegicus [1], the Activity is recorded as 100%. Besides, the outcome with Rattus norvegicus [14] was inactive.
On to `CN1CCN([C@]23C(=O)C(c4ccccc4)=C(c4ccccc4)[C@H]2C2CCC3C2)CC1` (relative stereo), for which the Activity in the series with Rattus norvegicus [14] amounted to 75%. In the series with Rattus norvegicus [3], the outcome was Active.
For `O=C(/C(=C(\C1=CCCc2ccccc21)c1ccccc1)c1ccccc1)N1CCCC1`, the Activity in the series on Rattus norvegicus [1] came out at 0%.
For the molecule `O=C1C(c2ccccc2)=C(c2ccccc2)C2C3CCC(C3)C[C@@]12N1CCCCC1` (some centres not stated), the Activity in the series on Rattus norvegicus [1] stood at 100%. For the same molecule, in the series with Rattus norvegicus [3], the result was Active.
In the case of `O=C(/C(=C(\C1=Cc2ccccc2CC1)c1ccccc1)c1ccccc1)N1CCCC1`, the Activity with Rattus norvegicus [15] is 100%. The result in the series on Rattus norvegicus [14] was inactive.
With `O=C1C(c2ccccc2)=C(c2ccccc2)C2C3CC(C[C@]12N1CCCC1)c1ccccc13` (some centres not stated), the results for the Activity in the series with Rattus norvegicus [1] and in the series with Hamster [2] were 100% and 25%, respectively. Further, in the series with Rattus norvegicus [3], the outcome was Active.
Turning to `O=C1C(c2ccccc2)=C(c2ccccc2)C2C3CCC(CC3)[C@@]12N1CCCCC1` (some centres not stated), in the series on Rattus norvegicus [1], the Activity is reported as 100%. Further, in the series on Rattus norvegicus [3], the outcome was Active.
As to `O=S1(=O)C(c2ccccc2)=C(c2ccccc2)C2C3CCC(C3)[C@]21N1CCCC1` (some centres not stated), the Activity in the series with Rattus norvegicus [1] worked out at 75%.
